Shown are actives, neighbours in structure and some others; about 2.1% of the full set was active somewhere.
EBNA-1 inhibitor: blocks EBNA-1 binding to DNA; EBNA-1 DNA binding, fluorescence polarization; inhibition, % at 14.8 µM; hit rate 0.34% among 300,000; AID 1950; in the data active means inhibition above about 28%
MLLE-PAM2 inh: blocks PAM2 peptide binding to the PABP1 MLLE domain | GST-MLLE / FITC-PAM2 fluorescence polarization | P11940 | hit rate 0.36% among 360,000 | inhibition, % at 20 µM | AID 588489; in the data active means inhibition above about 35%, passing the limit was not always enough;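 further: plate controls were DMSO wells with GST-MLLE for no effect and wells lacking GST-MLLE protein for full effect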
PABP polyA inh: blocks human PABP binding to poly(A) RNA; inhibition, % at 35 µM; fluorescence polarization; hit rate 1% among 290,000; P11940;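 further: calls also rest on retests at 20 µM and on dose response follow-up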
ZTA DNA inh: blocks Epstein-Barr virus ZTA, an EBNA-1 counter-screen. ZTA-DNA binding, fluorescence polarization. hit rate 0.15% among 320,000. AID 2234. inhibition, % at 11 µM. P03206; in the data active means inhibition above about 33%
Target sequence (P03206 whole entry, looked up): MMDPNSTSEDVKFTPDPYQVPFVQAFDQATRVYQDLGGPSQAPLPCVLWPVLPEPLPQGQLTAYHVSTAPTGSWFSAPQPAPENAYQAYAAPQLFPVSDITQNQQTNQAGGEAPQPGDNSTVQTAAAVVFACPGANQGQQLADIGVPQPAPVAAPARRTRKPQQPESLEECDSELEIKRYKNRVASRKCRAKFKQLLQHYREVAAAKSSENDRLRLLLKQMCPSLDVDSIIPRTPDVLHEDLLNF
HCV NS3 hel inh: HCV NS3 helicase inhibition; NS3 helicase DNA unwinding, Cy5 molecular beacon fluorescence; inhibition, % at 10.9 µM; hit rate 0.56% among 290,000;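 active means inhibition above the mean of all tested compounds plus 3 SD, set per campaign, cut at about 35% in these data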;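 further: 0% = DMSO wells and 100% = thioflavine S control wells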
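System: Hepatitis C virus NS3 helicase domain fragment enzyme | Reagent: Annealed dual-labelled DNA beacon duplex, ATP-started | Compound dosing: 10.9 µM single point, 0.8% DMSO | Incubation: 1 h reaction at 25 °C, ATP-initiated | Technique: Cy5 fluorescence | Evaluation: Percent inhibition from t60/t0 fluorescence ratio | Benchmarks: Low DMSO, high thioflavine S at 110 µM | Replication: Singlicate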
eIF4H FP inh: inhibitors of RNA binding by human eIF4H; inhibition, % at 35 µM; hit rate 0.94% among 290,000; eIF4H fluorescence polarization binding assay;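 further: calls also rest on retests at 20 µM and on dose response follow-up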
Zta DNA confirm: confirmation of Epstein-Barr virus ZTA DNA binding inhibitors | inhibition, % at 11.1 µM | hit rate 30% among 320 | shares compounds with ZTA DNA inh | Zta-ZRE DNA binding, fluorescence polarization;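 active means mean inhibition across triplicate runs above the hit threshold derived for the original primary screen, cut at about 33% in these data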;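 further: 0% = Zta with DMSO and 100% = wells lacking Zta protein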
EBNA1 counter: EBNA-1 DNA binding inhibition, counter-screen for ZTA; shares compounds with ZTA DNA inh; fluorescence polarization; inhibition, % at 14.8 µM; 320 tested, under 10 active; AID 2362
* hit, by the source's call; · = not tested or not shown; + = active, no number. Unless noted, how the calls were made is not given here.

SMILES	EBNA-1 inhibitor	MLLE-PAM2 inh	PABP polyA inh	ZTA DNA inh	HCV NS3 hel inh	eIF4H FP inh	Zta DNA confirm	EBNA1 counter
COc1ccc(Cc2c3cc(OC)c(OC)cc3cc[n+]2C)cc1OC	2.3	-81.4	19.8	2.3	·	-6.3	·	·
CCc1nnc(NC(=O)[C@@H](NC(=O)c2cc(OC)cc(OC)c2)C(C)C)s1	8.2	-11.6	6.5	116.6*	0.9	9.6	7.2	0.8
COc1ccc(-n2nnc3c(=O)n(CC(=O)N4CCCc5ccccc54)cnc32)cc1	15.3	-10.5	-6.4	35.9*	-3.1	-12.6	2.7	-7.9
COc1ccc(C(=O)CC(=O)C(=O)Nc2ccccc2)cc1	-9.0	-5.5	2.8	-12.3	21.1	-4.1	·	·
C#CCOCCOCCOCCNc1nc(N2CCN(C(=O)CCCCCCCCCCNC(=O)Cn3cc(CCCCCN)nn3)CC2)nc(N2CCN(C(=O)CCCCCCCCCCNC(=O)[C@H](CO)n3cc(CCCCCN)nn3)CC2)n1	6.5	-3.0	·	50.4*	·	·	36.5*	-8.7
C#CCOCCOCCOCCNc1nc(N2CCN(C(=O)CCCCCCCCCCNC(=O)[C@H](CCCCN)n3cc(C)nn3)CC2)nc(N2CCN(C(=O)CCCCCCCCCCNC(=O)[C@@H]([C@H](C)CC)n3cc(CCCCCN)nn3)CC2)n1	-0.1	-27.6	·	70.1*	·	·	43.9*	-6.9
CCc1nn(CC(=O)N2CCN(C)CC2)c(=O)c2cccn12	2.4	5.4	3.0	36.4*	-3.8	-6.7	-0.7	-8.1
CCN1C(=O)/C(=C2\SC(=S)N(CC3CCCO3)C2=O)c2ccccc21 (configuration not stated)	·	·	-7.2	·	-2.7	-2.5	·	·
Cc1ccc(-c2nc3ccccc3o2)cc1NC(=S)NC(=O)/C=C/c1ccco1	0.6	-1.3	7.7	9.1	8.8	-4.4	·	·
CCn1cc(S(=O)(=O)Nc2cccnc2)cn1	2.8	15.7	-8.8	3.9	-12.3	8.3	·	·
Cc1csc(NC(=O)/C=C/c2ccc(C)o2)n1	1.0	-1.9	-0.3	-7.6	14.5	20.3	·	·
C=CCn1c(NS(=O)(=O)c2ccccc2)c(S(=O)(=O)c2ccc(C)cc2)c2nc3ccccc3nc21	15.2	-5.0	-4.2	56.4*	24.4	2.5	20.3	7.6
CCNc1c([N+](=O)[O-])c(=O)oc2ccccc12	4.5	3.9	-3.5	34.9*	3.2	-9.3	-9.2	-4.0
Cc1ccc(C(=O)N/N=C/c2ccc3c(c2)OCO3)o1	13.3	2.1	0.9	14.3	-0.7	-15.6	·	·
CCOC(=O)C1(C)NC(c2cccc(C)c2)C2C(=O)N(c3ccccc3)C(=O)C21 (configuration not stated)	-8.3	-6.1	-5.7	+	7.4	3.1	11.5	1.0
O=C(CSc1ccc(S(=O)(=O)N2CCCC2)cn1)Nc1ccc([N+](=O)[O-])cc1C(F)(F)F	·	28.7	·	·	·	·	·	·
COc1ccc(Cn2c(N)c(S(=O)(=O)c3cccs3)c3nc4ccccc4nc32)cc1	22.3	-8.4	-2.2	35.3*	-1.0	1.6	5.6	5.4
CC(C)CCNC(=S)Nc1ccc([N+](=O)[O-])cc1	3.8	12.8	1.3	14.9	-8.1	2.6	·	·
CC1CCCC2(C1)NC(=S)N(c1ccccc1)N2 (configuration not stated)	4.5	-41.8	0.0	27.9	5.7	1.1	·	·
COc1ccc(C(=O)Nc2ccc(Cl)c(S(=O)(=O)Nc3ccccc3OC)c2)cc1	0.0	9.1	-1.8	-12.6	-14.6	1.1	·	·
Cc1ccc2sc(NC(=O)CSc3nc(C)cc(C)c3C#N)nc2c1	11.1	6.6	-8.8	38.3*	-3.1	-6.9	-0.3	-6.6
O=c1cc(-c2ccccc2)nc2cc(-c3ccco3)[nH]n12	-20.7	6.6	29.4	-9.5	21.1	15.7	·	·
C#CCOCCOCCOCCNc1nc(N2CCN(C(=O)C([C@@H](C)CC)n3cc(C(N)CC(C)C)nn3)CC2)nc(N2CCN(C(=O)[C@H](CCC(=O)O)n3cc(C(N)[C@H](C)CC)nn3)CC2)n1 (some centres not stated)	16.0	10.4	6.0	58.1*	-27.1	6.1	11.5	-1.1
CC(=O)C[C@H]1c2cc(C(F)(F)F)ccc2S(=O)(=O)N1c1ccc(N(C)C)cc1	14.3	3.9	·	7.7	·	·	·	·

Source: PubChem BioAssay (several laboratories)
